This is a sample that favours compounds with a hit; in the whole collection about 3.7% have one here.
NS3 helicase inh = HCV NS3 helicase inhibition. NS3 helicase DNA unwinding, Cy5 molecular beacon fluorescence. inhibition, % at 10.9 µM. 0.56% of 290,000 active. AID 1800;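 active = inhibition above the mean of all tested compounds plus 3 SD, set per campaign, cut at about 35% in these data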
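Material: hepatitis C virus NS3 helicase domain fragment enzyme; measured by: Cy5 fluorescence, 0 and 60 min reads; control set: DMSO and thioflavine S; incubation: 60 min unwinding reaction at 25 °C after ATP addition; read-out basis: % inhibition from 60/0 min fluorescence ratio, DMSO 0%, thioflavine S 100%; repeats: singlicate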
rCAG RNA binder = r(CAG) repeat RNA binding; 1.3% of 370,000 active; inhibition, % at 3 µM; AID 651821; TO-PRO-1 dye displacement fluorescence;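 active = inhibition above the plate cutoff, the mean of all test compounds on that plate plus 3 SD, cut at about 35% in these data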;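 note: higher means more dye released from RNA so lower well fluorescence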
TAAR1 antagonist = antagonists of human TAAR1; inhibition, % at 3 µM; AID 624466; CHO RD-HGA16 TAAR1, Fluo-8 calcium fluorescence, antagonist; Q96RJ0; 1.5% of 360,000 active;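 active = inhibition above a per-plate cutoff, the mean inhibition of test compounds on that plate plus 3 SD, cut at about 49% in these data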
Target sequence (Q96RJ0 whole entry, looked up): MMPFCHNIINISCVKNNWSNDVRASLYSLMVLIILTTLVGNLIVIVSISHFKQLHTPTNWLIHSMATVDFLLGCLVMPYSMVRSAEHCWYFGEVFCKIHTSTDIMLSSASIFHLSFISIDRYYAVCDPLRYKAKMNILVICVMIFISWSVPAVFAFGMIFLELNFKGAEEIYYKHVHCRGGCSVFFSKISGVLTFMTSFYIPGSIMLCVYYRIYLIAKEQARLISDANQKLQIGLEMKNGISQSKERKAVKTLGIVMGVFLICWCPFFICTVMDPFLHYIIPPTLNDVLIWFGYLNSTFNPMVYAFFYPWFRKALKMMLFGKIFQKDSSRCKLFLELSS
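Assay system: CHO-derived RD-HGA16 cells stably expressing human TAAR1 plus Gα16. Timing: 140 s kinetic read after compound, 140 s after agonist. Technique: kinetic Fluo-8 calcium fluorescence measurement. Measure: % inhibition of agonist calcium response.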
TAAR1 agonist = human TAAR1 agonism. Q96RJ0. activation, % at 3 µM. AID 624467. 0.99% of 360,000 active. CHO RD-HGA16 TAAR1, Fluo-8 calcium fluorescence; vehicle wells 0%, saturating PEA agonist 100%;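 active = activation above the mean activation of all test compounds in the run plus 3 SD, cut at about 38% in these data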
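System: CHO-derived RD-HGA16 cells with stable Gα16 and human TAAR1. Times: 17-24 h plating, Fluo-8 75 min 37 °C, 30 min RT. Measured by: calcium-sensitive Fluo-8 signal, excitation 470-495, emission 515-575 nm. Read-out basis: % activation relative to PEA EC100 response. Control set: DMSO and PEA EC100. Repeats: no replicates (n 1).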
HCV core dimer = blocks dimerization of HCV core protein. AID 1899. 0.33% of 300,000 active. inhibition, % at 5 µM. TR-FRET GST/Flag-core106 dimerization, 1536-well;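 active = inhibition above the mean of all tested compounds plus 3 SD, set per screening campaign, cut at about 45% in these data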
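System – GST-tagged and Flag-tagged HCV core protein residues 1-106 · Repeats – one well for each compound · Technique – TR-FRET 671 and 617 nm emission · Doses – one concentration, 5 µM, in 0.5% DMSO · Times – 4 h, 22.5 °C incubation · Also added – Eu donor and XL665 acceptor anti-tag antibodies · Measure – percent inhibition of core106 dimerization signal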
rCAG bind conf = r(CAG) RNA repeat binding, confirmation. shares compounds with rCAG RNA binder. TO-PRO-1 dye displacement fluorescence. inhibition, % at 3 µM. 70% of 4,300 active;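 active = inhibition above a per-plate cutoff, the mean inhibition of sample wells plus 3 SD, cut at about 35% in these data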;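 note: loss of TO-PRO-1 fluorescence as compound displaces dye from 1x1 AA loop RNA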
DNA CAG counter = DNA CAG dye complex inhibition counter-screen | shares compounds with rCAG RNA binder | d(CAG) DNA oligo TO-PRO-1 dye displacement, fluorescence | inhibition, % at 3 µM | 94% of 4,300 active;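 active = inhibition above its plate's cutoff, the mean test-well inhibition plus 3 SD, cut at about 4.8% in these data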;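 note: hits displace the dye from DNA and so lower well fluorescence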
dCAG dye DR = disrupts DNA CAG TO-PRO-1 complex in dose response. shares compounds with rCAG RNA binder. DNA CAG/GTC duplex TO-PRO-1 dye displacement fluorescence. IC50, µM. 20% of 250 active; in the data active = IC50 below about 10 µM
Large screens that a line does not name were inactive (follow-up assays come after a bar, where shown).

NC1=NC(=O)/C(=C\c2ccc(-c3ccc(Cl)cc3)o2)S1	rCAG RNA binder 48 | rCAG bind conf inactive | DNA CAG counter 8.6
FC(F)(F)c1cccc(NC(=S)NCc2ccccn2)c1	none
CC1CC(C)CN(C(=O)Cc2c(C(=O)O)[nH]c3ccc(Cl)cc23)C1 (stereo not drawn)	none
Nc1nc2c(c(=O)[nH]1)C(c1ccccc1)C1=C(N2)c2ccccc2C1=O (stereo not drawn)	rCAG RNA binder 62 | rCAG bind conf inactive | DNA CAG counter 27
O=C(Nn1c(O)c(C=C2N=c3ccccc3=N2)sc1=S)c1ccc(Cl)cc1	none
CCn1c(SCC(=O)Nc2ccc(S(=O)(=O)Nc3cc(C)nc(C)n3)cc2)nc2sc(C)c(C)c2c1=O	rCAG RNA binder 53.2 (no result: NS3 helicase inh, TAAR1 antagonist, TAAR1 agonist, HCV core dimer) | rCAG bind conf inactive | DNA CAG counter 10.8
O=C(CSc1nnc(CCCOc2ccc(Cl)cc2Cl)o1)Nc1ccc(C(=O)O)cc1	rCAG RNA binder 42 | rCAG bind conf inactive | DNA CAG counter 5.0
N/C(=N\C(=O)OCc1ccccc1)N(Cc1ccccc1)C(C#CC1=CCCCC1)Cc1ccccc1 (stereo not drawn)	none (no result: NS3 helicase inh, TAAR1 antagonist, TAAR1 agonist, HCV core dimer)
O=C(COc1cccc2ccccc12)Nc1cc(Cl)ccc1C(=O)O	rCAG RNA binder 75 | rCAG bind conf 70 | DNA CAG counter 30 | dCAG dye DR inactive
Cc1[nH]n(-c2ncc(-c3ccccc3)s2)c(=O)c1C(c1ccc(Br)cc1)C(C#N)C#N (stereo not drawn)	rCAG RNA binder 57 | rCAG bind conf 80 | DNA CAG counter 50
CC(/C=C1\SC(=S)N(NC(=O)c2cccc(O)c2)C1=O)=C\c1ccccc1	rCAG RNA binder 40 | rCAG bind conf inactive | DNA CAG counter 12
COc1ccc(NC(=O)Cc2ccccc2)cn1	none
c1ccc(COc2ccc(OCCCN3CCCC3)cc2)cc1	none
Cc1ccc(Nc2nc(Cl)c(C=O)s2)cc1Cl	rCAG RNA binder 43 | rCAG bind conf inactive | DNA CAG counter 12
CSc1nc(SCC(=O)O)c2sc3nc(-c4ccccc4)c4c(c3c2n1)CCC4	rCAG RNA binder 39 (no result: HCV core dimer) | rCAG bind conf 63 | DNA CAG counter 38
O=C(N/N=C/c1ccccc1C(=O)O)c1cccc(S(=O)(=O)Nc2cc(Cl)ccc2Cl)c1	rCAG RNA binder 49 | rCAG bind conf inactive | DNA CAG counter 6.8
CCn1c2ccccc2c2cc(/C=N/NC(=O)c3ccccc3C)ccc21	none
Cc1c(Br)c(O)c(Br)c2sc(=O)oc12	rCAG RNA binder 92 | rCAG bind conf 42 | DNA CAG counter 21 | dCAG dye DR inactive
COc1ccc(/C=N/NC(=O)c2nn(-c3ccc(Cl)cc3)c(=O)c3c(N)scc23)cc1	rCAG RNA binder 42 | rCAG bind conf inactive | DNA CAG counter 18
CCN(CC)S(=O)(=O)c1ccc(C(=O)Nc2cc(S(=O)(=O)N3CCOCC3)ccc2O)cc1	rCAG RNA binder 36 (no result: NS3 helicase inh, HCV core dimer) | rCAG bind conf inactive | DNA CAG counter 6.9
C=C(O[C@H]1[C@H](O)CC=C(C(=O)O)[C@@H]1O)C(=O)O	none (no result: NS3 helicase inh, TAAR1 antagonist, TAAR1 agonist, HCV core dimer)
N=C1SC(c2ccccc2)C(=O)N1c1ncc(Cc2ccccc2)s1 (stereo not drawn)	rCAG RNA binder 44.6 | rCAG bind conf 56.6 | DNA CAG counter 19.0
O=C(c1cccc(S(=O)(=O)Nc2ccccc2Cl)c1)N1CCCCCC1	none (no result: NS3 helicase inh)
O=C(COC(=O)/C=C/c1ccc(Cl)cc1)NCc1cccs1	none (no result: NS3 helicase inh, HCV core dimer)
